Data as given in ChEMBL document CHEMBL1123504, “2,3-Dialkyl(dimethylamino)indoles: interaction with 5HT1, 5HT2, and rat stomach fundal serotonin receptors” (J Med Chem, 1986).

Assays:
[1] = biological target: Serotonin 2 (5-HT2) receptor (Rattus norvegicus, UniProt P30994+P08909+P14842); assay: Binding affinity towards 5-hydroxytryptamine 2 receptor in rat brain cortical membranes; assay type: cell membranes
Method in brief: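 5HT2 site, [3H]spiperone binding to cortical membranes of 150-200-g male Wistar rats, preincubated to deplete endogenous 5HT; […] per 1 mL Tris buffer. Nonspecific binding defined with 10^-6 M lysergic acid diethylamide. IC50 taken as 50% inhibition of specific binding, 10 concentrations from 10^-9 to 10^-4 M.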

Rattus norvegicus [2] = species on record: Rattus norvegicus; assay: Tested for noncumulative contractile concentration -response curves for serotonin in the rat fundus.; assay type: functional
Method in brief: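 Isolated rat stomach fundus strips, four per fundus, in 10 mL modified Krebs. Noncumulative serotonin curves, about 2 min contact per concentration, washout every 15-20 min, maximal contraction read. Antagonist or buffer for 1 h, then curve repeated; one antagonist concentration per tissue. KB = [B]/(dose ratio - 1) from ED50 shift, reported as -log KB.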

Rattus norvegicus [3] = species on record: Rattus norvegicus; assay: Tested for cumulative contractile concentration -response curves for serotonin in the rat jugular vein.
[4] = biological target: T1, Serotonin 1 (5-HT1) receptor (Rattus norvegicus, UniProt P28564+P30940+P19327+P28565); assay: Binding affinity towards 5-hydroxytryptamine 1 receptor in brain cortical membranes of rat; assay type: cell membranes
Method in brief: (§1)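 Rat 5HT1 site: cortical membranes from 150-200-g male Wistar rats, preincubated in buffer to remove endogenous 5HT; […] per sample in 1 mL Tris buffer. [3H]-5HT at 2.3-2.6 nM; nonspecific binding with 10^-5 M 5HT. IC50 = 50% inhibition of specific binding, from 10 concentrations spanning 10^-9 to 10^-4 M.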

[5] = biological target: T1, Serotonin 1 (5-HT1) receptor; assay: Tested for its binding affinity towards 5-hydroxytryptamine 1 receptor in rat; method in brief: as §1
Rattus norvegicus [6] = species on record: Rattus norvegicus; assay: Tested for cumulative contractile concentration -response curves for serotonin in the rat jugular vein

| Compound | IC50 [1] [µM] | IC50 [4] [µM] | IC50 [5] [µM] | -Log KB (Rattus norvegicus [2]) | -Log KB (Rattus norvegicus [3]) | -Log KB (Rattus norvegicus [6]) |
| --- | --- | --- | --- | --- | --- | --- |
| CCc1c(C)n(C(=O)c2ccc(F)cc2)c2ccc(N(C)C)cc12 | > 1 | – | > 1 | <5 | – | – |
| CCc1c(C)n(C)c2c(N(C)C)cccc12 | > 1 | > 1 | – | <5.5 | – | – |
| CCCn1c(C)c(CC)c2cc(N(C)C)ccc21 | > 1 | > 1 | – | 6.57 | – | – |
| CCc1c(C)n(C)c2ccc(NC(=O)Nc3cccc(C(F)(F)F)c3)cc12 | > 1 | > 1 | – | 7.16 | 5.18 | – |
| CCc1c(C)c2cc(N(C)C)ccc2n1C | > 1 | > 1 | – | 6.69 | – | 6.48 |
| Cc1c(C)n(C)c2ccc(N(C)C)cc12 | > 1 | > 1 | – | 6.71 | – | – |

Now from value to compound, other results behind:

| IC50 [1] [µM] | IC50 [4] [µM] | IC50 [5] [µM] | Compound | -Log KB (Rattus norvegicus [2]) | -Log KB (Rattus norvegicus [3]) | -Log KB (Rattus norvegicus [6]) |
| --- | --- | --- | --- | --- | --- | --- |
| > 1 | > 1 | – | CCc1c(C)n(CC)c2ccc(N(C)C)cc12 | 7.01 | 6.45 | – |
| > 1 | > 1 | – | CCc1c(C)n(C)c2ccc(N(C)C)cc12 | 7.32 | 6.51 | – |
| > 1 | > 1 | – | CCc1c(C)n(C(C)C)c2ccc(N(C)C)cc12 | 7 | – | 7.28 |
| > 1 | > 1 | – | CCc1c(C)[nH]c2ccc(N(C)C)cc12 | 7.3 | 4.93 | – |
| > 1 | > 1 | – | CCc1c(C)[nH]c2ccc(N(C)C)c(Cl)c12 | 6.86 | – | – |
